Screening data from PubChem.
Compounds with a hit are over-represented: about 9.6% of the library has one in this group of screens.
BaF3 tox = parental Ba/F3 cell viability inhibition, counter-screen for JAK2V617F inhibitor project, murine pro-B, CellTiter-Glo luminescence; 220,000 tested, 1.1% active; CellTiter-Glo ATP luminescence; AID 1486, 2009; inhibition, % at 5.6 µM;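 active = inhibition above a per-campaign cutoff, the mean inhibition of all tested compounds plus 3 SD, cut at about 27% in these data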;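 note: 0% = DMSO wells and 100% = JAK Inhibitor I control wells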
APP transl inh = inhibitors of APP translation via 5'UTR reporter, primary screen, APP 5'UTR luciferase, SH-SY5Y cells. SH-SY5Y APP 5'UTR-luciferase reporter, luminescence. inhibition, % at 2 µM. 190,000 tested, 0.82% active;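 active = inhibition above a set limit, derived from the sample mean plus 3 SD, cut at about 45% in these data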
b-catenin transl = modulators of beta-catenin nuclear translocation, primary screen, imaging, HeLa cells, immunofluorescence, high-content; nuclear translocation activity, % at 5 µM; 190,000 tested, 0.3% active;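 active = nuclear translocation activity above 50% at 5 µM, with a well cell count of 50 or more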;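 note: per-cell ratio of nuclear to cytoplasmic median beta-catenin stain intensity; plate controls were DMSO negative control for no effect and GSK-3 inhibitor IX positive control for full effect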
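Test system: HeLa cells, endogenous beta-catenin; Compound: single 5 µM dose plus 0.02–20 µM confirmation series; Times: compound exposure 24 h at 37°C; Signal: fluorescence imaging of beta-catenin antibody stain plus DAPI; Read-out: % activation, nuclear-to-cytoplasmic median beta-catenin signal ratio per cell.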
Ba/F3 V617F tox = reduced viability of JAK2V617F-dependent Ba/F3 cells, primary screen, JAK2V617F inhibitor project, cell-based, Ba/F3 EpoR-JAK2V617F, luminescence; ATP luminescence; inhibition, % at 5.6 µM; 220,000 tested, 1.1% active; AID 1446, 2008;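 active = inhibition above the campaign mean plus 3 SD over all tested compounds, cut at about 24% in these data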;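 note: cytokine-independent growth of Ba/F3 cells driven by EpoR plus mutant JAK2; 0% = DMSO-treated cells and 100% = JAK inhibitor I control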
MT stabilize HCS = microtubule stabilizers in HeLa cells, primary screen, imaging, high-content imaging | 200,000 tested, 0.83% active | % tubulin-high responders, % at 10 µM | HeLa tubulin immunostaining HCS, 24 h; share of cells brighter than vehicle mean+2SD | AID 2205, 2009;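 active = plate Z-score above 3 for both tubulin-high and condensed-nucleus cell shares, with cell loss under 80%, at 10 µM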;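 note: anti alpha tubulin signal scored within the nucleus-defined area of each cell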
L major viab = Leishmania major promastigote growth inhibition, primary screen. Leishmania major promastigotes, resazurin fluorescence viability. inhibition, % at 10 µM. 200,000 tested, 9% active; in the data active = inhibition above about 50%;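 note: promastigotes grown with compound for 44 hours at 28 °C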
An asterisk follows results filed as active; nt = no result given.

SMILES	BaF3 tox	APP transl inh	b-catenin transl	Ba/F3 V617F tox	MT stabilize HCS	L major viab
COc1ccc(OC)c(/C=C/C(=O)N(C)CC(=O)Nc2cc(C)ccc2C)c1	-1	66*	4	-3	3	87*
CC1=NOC(=O)/C1=C\c1ccc(-c2cccc(Cl)c2)o1	1	18	-1	1	3	97*
N/C(=N\OC(=O)C(c1ccccc1)c1ccccc1)c1ccccn1	1	-15	1	-3	2	-6
Cc1ccc(C(=O)C[n+]2cc(-c3ccc(C)cc3)n3c2CCCCC3)cc1	89*	-4	-1	102*	2	100*
O=C(COc1ccc(Br)cc1CNCCc1ccccc1)NCc1ccccc1	7	-18	4	3	2	88*
CCc1ccc(OCCOCC(O)CN(CCO)CCO)cc1 (centres undefined)	8	13	-1	0	2	-6
C=CCOC(=O)C(C#N)c1nc2ccccc2nc1N1CCN(Cc2ccccc2)CC1 (centres undefined)	10	-11	-6	1	3	51*
Cn1c(Cc2cccc3ccccc23)nnc1SCC(=O)N1CCN(c2ccccc2)CC1	2	-21	0	-4	2	58*
COc1ccc(NC(=O)C23CC4CC(C2)CC(n2cnc(Br)n2)(C4)C3)cc1Cl	1	47*	nt	0	2	1
CCOCC(=O)Nc1nc2ccc(OC)cc2s1	9	-73	1	0	2	1
COc1ccc(Nc2ccc(N3C(=O)CCCC3=O)cc2[N+](=O)[O-])cc1OC	-3	0	-7	-6	5	88*
CCO[C@H]1OC(C(=O)N2CCOCC2)=C[C@@H](C2CC2)[C@@H]1CCCO	-2	-19	4	0	5	-7
COC(=O)c1ccccc1NC(=O)C1CC(=O)N(C2CCCCC2)C1 (centres undefined)	4	-35	2	2	3	-6
O=c1[nH]c(-c2ccc(F)cc2)nc2c1sc(=S)n2-c1ccccc1	7	14	0	5	4	14
S=C(Nc1ccccc1)N1N=C(c2cccs2)CC1c1cccs1 (centres undefined)	12	-13	0	3	4	74*
O=C(N/N=C/c1sc2ccccc2c1O)c1cccc2ccccc12	6	48*	-1	-4	8	86*
CC(Cc1cccs1)NC(=O)Nc1ccccc1 (centres undefined)	0	-27	-8	-6	6	4
Cn1cnnc1Sc1ccc(C(=O)NCCC23CC4CC(CC(C4)C2)C3)cc1[N+](=O)[O-]	4	-4	2	-6	3	51*
Cc1ccc(C(=O)OCC(=O)Nc2cc(F)ccc2F)cc1NC(=O)c1ccco1	1	-16	nt	-4	1	88*
Cc1ccc(-c2nn(-c3ccccc3)cc2C(N)=O)o1	11	-17	1	1	3	-4
COC(=O)C1=CN(Cc2cccs2)C=C(C(=O)OC)C1c1cccc(Cl)c1	8	-6	9	4	3	-2
COC(=O)[C@@]1(Cc2ccc(OC)cc2)[C@H]2c3cc(C(=O)N(C)C)n(CCSCCO)c3C[C@H]2CN1C(=O)c1ccccc1	7	-8	4	5	7	65*
CCOc1ccc(/C(C)=N/NC(=O)C(OC)c2ccccc2)cc1 (centres undefined)	0	-17	6	-2	10*	-6
COc1ccccc1C1CC(=O)NC(SCC(=O)Nc2ccccc2)=C1C#N (centres undefined)	9	-14	1	0	2	12
O=C(NNC(=O)c1cc(-c2ccccc2)nc2ccccc12)Nc1cccc(Cl)c1	0	8	-3	0	1	99*
SMILES	BaF3 tox	APP transl inh	b-catenin transl	Ba/F3 V617F tox	MT stabilize HCS	L major viab
CCOC(=O)c1[nH]c2ccc(OC)cc2c1NC(=S)N1CCN(c2ccccc2OC)CC1	-1	16	2	1	20*	22
O=C(N/N=C/c1ccc2c(c1)OCO2)c1cc(-c2ccncc2)nc2ccccc12	5	67*	24	1	21*	46
CCOC(=O)c1c(NC(=S)Nc2cccc(C)c2)sc2c1CC(C)(C)SC2	8	-6	1	-1	3	9
O=C(N/N=C\c1ccc([N+](=O)[O-])s1)c1cncc(Br)c1	8	31	2	2	3	100*
CC(=O)Nc1ccc(Sc2ccccc2C(=O)O)c(C(=O)O)c1	-4	nt	-1	-1	nt	nt
CC1=Nc2ccccc2/C1=C/c1nc(-c2ccc(C)s2)oc1O	9	2	-1	4	3	10
c1cncc(CNc2ncnc3sccc23)c1	7	-3	0	2	4	7
